Read-outs that look alike come from different tables or passages of the source.
Legend:
[1] = system: postmenopausal women with osteoporosis; assay: Changes in calcium metabolism; type: in vivo, human
Outline: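 Weekly s.c. 56.5 μg test compound for 24 weeks, in osteoporotic women aged 60–79 on calcium/vitamin D/magnesium supplements. Blood was drawn in weeks 0, 4, 12 and 24, with 0 h sampling at 0800 before dosing and further samples over 24 h. Corrected serum Ca and intact PTH (electrochemiluminescence immunoassay) are given as means±SE versus 0 h or week 0, paired t test.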

[2] = system: postmenopausal women with osteoporosis; assay: Changes in bone turnover markers; type: in vivo, human
Outline: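 Women aged 60–79 received 56.5 μg test compound s.c. weekly for 24 weeks. In weeks 0, 4, 12 and 24, dosing followed 0 h sampling at 0800, with serum/urine taken at 0, 2, 4, 6, 8, 12 and 24 h. Osteocalcin was measured by IRMA, P1NP by RIA, urinary NTX by ELISA, plus urinary DPD. Read-outs were mean (±SE) percent change from 0 h or week 0, paired t test.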

[3] = system: postmenopausal women with osteoporosis; assay: Adverse events; type: in vivo, human; settings: 56.5 μg once weekly for 24 weeks
Outline: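 Japanese postmenopausal women with osteoporosis, aged 60–79, at four centres. Test compound (PTH peptide) 56.5 μg given s.c. weekly for 24 weeks, with daily calcium 610 mg, vitamin D 400 IU and magnesium 30 mg. Physicians recorded adverse events and classified them by MedDRA 12.0 system organ class.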

[4] = system: healthy postmenopausal women; settings: day 7 after single injection of 56.5 μg; cited from earlier work
[5] = daily teriparatide, cited from earlier work
[6] = cited from earlier work
[7] = after 24 weeks, 56.5 μg once weekly
[8] = at 4 weeks, 56.5 μg once weekly, mean percent change, significant

## CC[C@H](C)[C@H](NC(=O)[C@H](CCC(=O)O)NC(=O)[C@H](CO)NC(=O)[C@@H](NC(=O)[C@@H](N)CO)C(C)C)C(=O)N[C@@H](CCC(N)=O)C(=O)N[C@@H](CC(C)C)C(=O)N[C@@H](CCSC)C(=O)N[C@@H](Cc1cnc[nH]1)C(=O)N[C@@H](CC(N)=O)C(=O)N[C@@H](CC(C)C)C(=O)NCC(=O)N[C@@H](CCCCN)C(=O)N[C@@H](Cc1cnc[nH]1)C(=O)N[C@@H](CC(C)C)C(=O)N[C@@H](CC(N)=O)C(=O)N[C@@H](CO)C(=O)N[C@@H](CCSC)C(=O)N[C@@H](CCC(=O)O)C(=O)N[C@@H](CCCN=C(N)N)C(=O)N[C@H](C(=O)N[C@@H](CCC(=O)O)C(=O)N[C@@H](Cc1c[nH]c2ccccc12)C(=O)N[C@@H](CC(C)C)C(=O)N[C@@H](CCCN=C(N)N)C(=O)N[C@@H](CCCCN)C(=O)N[C@@H](CCCCN)C(=O)N[C@@H](CC(C)C)C(=O)N[C@@H](CCC(N)=O)C(=O)N[C@@H](CC(=O)O)C(=O)N[C@H](C(=O)N[C@@H](Cc1cnc[nH]1)C(=O)N[C@@H](CC(N)=O)C(=O)N[C@@H](Cc1ccccc1)C(=O)O)C(C)C)C(C)C [teriparatide, Human parathyroid hormone (PTH) 1–34]
[1]; 0 h values at 4 and 24 weeks versus 0 weeks, 56.5 μg once weekly, paired t test
  serum corrected Ca level during the 24 week dosage period: decreased significantly
[1]; 0 h values at 12 and 24 weeks versus 0 weeks, 56.5 μg once weekly, paired t test
  intact PTH level during the dosage period of 24 weeks: decreased significantly
[1]; at 2 or 6 h after 56.5 μg injection, range of means over data collection weeks
  serum intact PTH minimum concentration: 25.6 to 28.3 pg/mL
[2]; [7]
  serum P1NP change after 24 weeks: did not increase significantly
  serum osteocalcin change after 24 weeks: increased significantly
[2]; at 2 or 4 h after 56.5 μg injection, range of means over data collection weeks
  urinary DPD maximum value, 24 h percent change from 0 h: 29.5 to 31.6%
[2]; at 4 or 6 h after 56.5 μg injection, range of means over data collection weeks
  urinary NTX maximum value, 24 h percent change from 0 h: 41.2 to 67.4%
[2]; at 4 weeks, 56.5 μg once weekly, mean percent change
  urinary DPD decrease from baseline (0 h values): 17.8%
[2]; [8]
  serum P1NP increase from baseline (0 h values): 19.9%
  serum osteocalcin increase from baseline (0 h values): 26.8%
  urinary NTX decrease from baseline (0 h values): 14.8%
[2]; at 6 h after 56.5 μg injection, range of means over data collection weeks
  serum P1NP minimum value, 24 h percent change from 0 h: −15.1 to −22.3%
[3]
  Hypercalcemia: not observed
[3]; 28 subjects
  serious AEs: No serious AEs were observed
[4]
  NTX decrease: 10%
  P1NP increase: 10%
  osteocalcin increase: 5%
[5]; after 1 month
  bone formation marker increase: 105%
[5]; after 6 months
  bone formation marker (serum PINP) increase: 218%
  bone resorption marker (urinary NTX) increase: 58%
[6]; daily teriparatide
  relative risk reduction in vertebral fractures: 65%
[6]; once-weekly teriparatide injection, 95 % CI, 0.24–1.84, p = 0.43
  relative risk of non-vertebral fragility fracture: 0.67
[6]; once-weekly teriparatide
  relative risk reduction in vertebral fractures: 80%

From publication PMC3923119 (Osteoporosis International, 2013)
